System: U2OS
Experiment: Multiplex assay against U2OS
Format: toxicity, cell-based
Details: human
Outline: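 Cells stained live at seeding with Hoechst33342, BioTracker Green Microtubule Cytoskeleton Dye, MitoTracker Red and Annexin V Alexa Fluor 680 were imaged on a CQ1 microscope at 37°C and 5% CO2 after compound addition. Their classification by CellPathfinder machine-learning gating ran from Hoechst high-intensity objects versus normal cells, to healthy, pyknosed or fragmented nuclei among normal cells, to mitotic or apoptotic among pyknosed cells. Tubulin, mitochondrial-mass and membrane-permeability phenotypes are per cents of healthy-nucleus cells.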

[1] = 12 h, 1 µM, compound concentration 1 uM, replicate 1
[2] = 12 h, 1 µM, compound concentration 1 uM, replicate 2
[3] = 12 h, 10 µM, compound concentration 10 uM, replicate 1
[4] = 12 h, 10 µM, compound concentration 10 uM, replicate 2
[5] = 24 h, 1 µM, compound concentration 1 uM, replicate 1
[6] = 24 h, 1 µM, compound concentration 1 uM, replicate 2
[7] = 24 h, 10 µM, compound concentration 10 uM, replicate 1
[8] = 24 h, 10 µM, compound concentration 10 uM, replicate 2
[9] = 48 h, 1 µM, compound concentration 1 uM, replicate 1
[10] = 48 h, 1 µM, compound concentration 1 uM, replicate 2
[11] = 48 h, 10 µM, compound concentration 10 uM, replicate 1
[12] = 48 h, 10 µM, compound concentration 10 uM, replicate 2

## Cc1cc(NC(=O)NCCN2CCC(O)(Cc3ccccc3)CC2)c2ccccc2n1 [PALOSURAN]
[1]
  Population Apoptotic (%): 80%
  Population Fragmented Nuclei (%): 27%
  Population Healthy Nuclei (%): 65%
  Population Hoechst High Intensity Objects (%): 1%
  Population Membrane Permeable-Phenotype (%): 4%
  Population Mitochondria Different-Phenotype (%): 2%
  Population Mitotic Cells (%): 20%
  Population Normal (%): 98%
  Population Pyknosed Nuclei (%): 6%
  Population Tubulin-Different-Phenotype (%): 1%
  Total Cell Count: 220
[2]
  Population Apoptotic (%): 71%
  Population Fragmented Nuclei (%): 19%
  Population Healthy Nuclei (%): 71%
  Population Hoechst High Intensity Objects (%): 0%
  Population Membrane Permeable-Phenotype (%): 2%
  Population Mitochondria Different-Phenotype (%): 0%
  Population Mitotic Cells (%): 28%
  Population Normal (%): 100%
  Population Pyknosed Nuclei (%): 9%
  Total Cell Count: 145
[3]
  Population Apoptotic (%): 72%
  Population Fragmented Nuclei (%): 30%
  Population Healthy Nuclei (%): 59%
  Population Hoechst High Intensity Objects (%): 3%
  Population Membrane Permeable-Phenotype (%): 6%
  Population Mitochondria Different-Phenotype (%): 1%
  Population Mitotic Cells (%): 28%
  Population Normal (%): 96%
  Population Pyknosed Nuclei (%): 9%
  Population Tubulin-Different-Phenotype (%): 1%
  Total Cell Count: 266
[4]
  Population Apoptotic (%): 66%
  Population Fragmented Nuclei (%): 17%
  Population Healthy Nuclei (%): 70%
  Population Membrane Permeable-Phenotype (%): 12%
  Population Mitochondria Different-Phenotype (%): 2%
  Population Mitotic Cells (%): 33%
  Population Pyknosed Nuclei (%): 11%
  Population Tubulin-Different-Phenotype (%): 8%
  Total Cell Count: 107
[5]
  Population Apoptotic (%): 94%
  Population Fragmented Nuclei (%): 26%
  Population Healthy Nuclei (%): 66%
  Population Hoechst High Intensity Objects (%): 1%
  Population Membrane Permeable-Phenotype (%): 3%
  Population Mitochondria Different-Phenotype (%): 3%
  Population Mitotic Cells (%): 5%
  Population Normal (%): 98%
  Population Pyknosed Nuclei (%): 6%
  Population Tubulin-Different-Phenotype (%): 2%
  Total Cell Count: 276
[6]
  Population Apoptotic (%): 66%
  Population Fragmented Nuclei (%): 17%
  Population Healthy Nuclei (%): 74%
  Population Membrane Permeable-Phenotype (%): 7%
  Population Mitochondria Different-Phenotype (%): 7%
  Population Mitotic Cells (%): 33%
  Population Pyknosed Nuclei (%): 8%
  Population Tubulin-Different-Phenotype (%): 3%
  Total Cell Count: 173
[7]
  Population Apoptotic (%): 92%
  Population Fragmented Nuclei (%): 26%
  Population Healthy Nuclei (%): 65%
  Population Hoechst High Intensity Objects (%): 3%
  Population Membrane Permeable-Phenotype (%): 4%
  Population Mitochondria Different-Phenotype (%): 0%
  Population Mitotic Cells (%): 8%
  Population Normal (%): 96%
  Population Pyknosed Nuclei (%): 8%
  Population Tubulin-Different-Phenotype (%): 2%
  Total Cell Count: 297
[8]
  Population Apoptotic (%): 75%
  Population Fragmented Nuclei (%): 19%
  Population Healthy Nuclei (%): 74%
  Population Membrane Permeable-Phenotype (%): 11%
  Population Mitochondria Different-Phenotype (%): 1%
  Population Mitotic Cells (%): 25%
  Population Pyknosed Nuclei (%): 6%
  Population Tubulin-Different-Phenotype (%): 5%
  Total Cell Count: 129
[9]
  Population Apoptotic (%): 96%
  Population Fragmented Nuclei (%): 25%
  Population Healthy Nuclei (%): 68%
  Population Hoechst High Intensity Objects (%): 1%
  Population Membrane Permeable-Phenotype (%): 5%
  Population Mitochondria Different-Phenotype (%): 3%
  Population Mitotic Cells (%): 3%
  Population Normal (%): 98%
  Population Pyknosed Nuclei (%): 6%
  Population Tubulin-Different-Phenotype (%): 3%
  Total Cell Count: 411
[10]
  Population Apoptotic (%): 84%
  Population Fragmented Nuclei (%): 15%
  Population Healthy Nuclei (%): 73%
  Population Hoechst High Intensity Objects (%): 3%
  Population Membrane Permeable-Phenotype (%): 7%
  Population Mitochondria Different-Phenotype (%): 5%
  Population Mitotic Cells (%): 16%
  Population Normal (%): 97%
  Population Pyknosed Nuclei (%): 11%
  Population Tubulin-Different-Phenotype (%): 4%
  Total Cell Count: 233
[11]
  Population Apoptotic (%): 97%
  Population Fragmented Nuclei (%): 20%
  Population Healthy Nuclei (%): 70%
  Population Hoechst High Intensity Objects (%): 1%
  Population Membrane Permeable-Phenotype (%): 5%
  Population Mitochondria Different-Phenotype (%): 2%
  Population Mitotic Cells (%): 2%
  Population Normal (%): 98%
  Population Pyknosed Nuclei (%): 9%
  Population Tubulin-Different-Phenotype (%): 2%
  Total Cell Count: 421
[12]
  Population Apoptotic (%): 89%
  Population Fragmented Nuclei (%): 16%
  Population Healthy Nuclei (%): 72%
  Population Membrane Permeable-Phenotype (%): 7%
  Population Mitochondria Different-Phenotype (%): 4%
  Population Mitotic Cells (%): 10%
  Population Pyknosed Nuclei (%): 10%
  Population Tubulin-Different-Phenotype (%): 1%
  Total Cell Count: 180

## CC(C)C[C@H](CO)Nc1nc(S[C@@H](C)c2ccccc2)nc2nc(N)sc12 [AZD-8797]
[1]
  Population Apoptotic (%): 83%
  Population Fragmented Nuclei (%): 20%
  Population Healthy Nuclei (%): 65%
  Population Hoechst High Intensity Objects (%): 3%
  Population Membrane Permeable-Phenotype (%): 5%
  Population Mitochondria Different-Phenotype (%): 1%
  Population Mitotic Cells (%): 16%
  Population Normal (%): 96%
  Population Pyknosed Nuclei (%): 14%
  Population Tubulin-Different-Phenotype (%): 2%
  Total Cell Count: 177
[2]
  Population Apoptotic (%): 100%
  Population Fragmented Nuclei (%): 12%
  Population Healthy Nuclei (%): 82%
  Population Hoechst High Intensity Objects (%): 0%
  Population Mitochondria Different-Phenotype (%): 5%
  Population Mitotic Cells (%): 0%
  Population Normal (%): 100%
  Population Pyknosed Nuclei (%): 5%
  Population Tubulin-Different-Phenotype (%): 3%
  Total Cell Count: 95
[3]
  Population Apoptotic (%): 63%
  Population Fragmented Nuclei (%): 21%
  Population Healthy Nuclei (%): 56%
  Population Hoechst High Intensity Objects (%): 4%
  Population Membrane Permeable-Phenotype (%): 30%
  Population Mitochondria Different-Phenotype (%): 12%
  Population Mitotic Cells (%): 36%
  Population Normal (%): 95%
  Population Pyknosed Nuclei (%): 22%
  Population Tubulin-Different-Phenotype (%): 20%
  Total Cell Count: 222
[4]
  Population Apoptotic (%): 78%
  Population Fragmented Nuclei (%): 9%
  Population Healthy Nuclei (%): 79%
  Population Hoechst High Intensity Objects (%): 2%
  Population Membrane Permeable-Phenotype (%): 10%
  Population Mitochondria Different-Phenotype (%): 16%
  Population Mitotic Cells (%): 21%
  Population Normal (%): 97%
  Population Pyknosed Nuclei (%): 10%
  Population Tubulin-Different-Phenotype (%): 6%
  Total Cell Count: 135
[5]
  Population Apoptotic (%): 81%
  Population Fragmented Nuclei (%): 20%
  Population Healthy Nuclei (%): 68%
  Population Hoechst High Intensity Objects (%): 1%
  Population Membrane Permeable-Phenotype (%): 2%
  Population Mitochondria Different-Phenotype (%): 0%
  Population Mitotic Cells (%): 18%
  Population Normal (%): 98%
  Population Pyknosed Nuclei (%): 10%
  Population Tubulin-Different-Phenotype (%): 2%
  Total Cell Count: 219
[6]
  Population Apoptotic (%): 83%
  Population Fragmented Nuclei (%): 17%
  Population Healthy Nuclei (%): 77%
  Population Hoechst High Intensity Objects (%): 0%
  Population Membrane Permeable-Phenotype (%): 4%
  Population Mitochondria Different-Phenotype (%): 2%
  Population Mitotic Cells (%): 16%
  Population Normal (%): 100%
  Population Pyknosed Nuclei (%): 4%
  Population Tubulin-Different-Phenotype (%): 3%
  Total Cell Count: 121
[7]
  Population Apoptotic (%): 76%
  Population Fragmented Nuclei (%): 20%
  Population Healthy Nuclei (%): 58%
  Population Hoechst High Intensity Objects (%): 3%
  Population Membrane Permeable-Phenotype (%): 22%
  Population Mitochondria Different-Phenotype (%): 12%
  Population Mitotic Cells (%): 24%
  Population Normal (%): 96%
  Population Pyknosed Nuclei (%): 21%
  Population Tubulin-Different-Phenotype (%): 13%
  Total Cell Count: 245
[8]
  Population Apoptotic (%): 100%
  Population Fragmented Nuclei (%): 7%
  Population Healthy Nuclei (%): 86%
  Population Hoechst High Intensity Objects (%): 1%
  Population Membrane Permeable-Phenotype (%): 9%
  Population Mitotic Cells (%): 0%
  Population Normal (%): 98%
  Population Pyknosed Nuclei (%): 6%
  Population Tubulin-Different-Phenotype (%): 6%
  Total Cell Count: 156
[9]
  Population Apoptotic (%): 94%
  Population Fragmented Nuclei (%): 18%
  Population Healthy Nuclei (%): 69%
  Population Hoechst High Intensity Objects (%): 2%
  Population Membrane Permeable-Phenotype (%): 6%
  Population Mitochondria Different-Phenotype (%): 0%
  Population Mitotic Cells (%): 5%
  Population Normal (%): 97%
  Population Pyknosed Nuclei (%): 11%
  Population Tubulin-Different-Phenotype (%): 2%
  Total Cell Count: 352
[10]
  Population Apoptotic (%): 100%
  Population Fragmented Nuclei (%): 15%
  Population Healthy Nuclei (%): 77%
  Population Membrane Permeable-Phenotype (%): 2%
  Population Mitochondria Different-Phenotype (%): 2%
  Population Mitotic Cells (%): 0%
  Population Pyknosed Nuclei (%): 6%
  Total Cell Count: 181
[11]
  Population Apoptotic (%): 90%
  Population Fragmented Nuclei (%): 26%
  Population Healthy Nuclei (%): 54%
  Population Hoechst High Intensity Objects (%): 4%
  Population Membrane Permeable-Phenotype (%): 20%
  Population Mitochondria Different-Phenotype (%): 10%
  Population Mitotic Cells (%): 9%
  Population Normal (%): 95%
  Population Pyknosed Nuclei (%): 19%
  Population Tubulin-Different-Phenotype (%): 14%
  Total Cell Count: 296
[12]
  Population Apoptotic (%): 96%
  Population Fragmented Nuclei (%): 12%
  Population Healthy Nuclei (%): 74%
  Population Hoechst High Intensity Objects (%): 3%
  Population Membrane Permeable-Phenotype (%): 11%
  Population Mitochondria Different-Phenotype (%): 5%
  Population Mitotic Cells (%): 3%
  Population Normal (%): 96%
  Population Pyknosed Nuclei (%): 12%
  Population Tubulin-Different-Phenotype (%): 4%
  Total Cell Count: 218

From ChEMBL document CHEMBL5058577, “EUbOPEN Chemogenomics Library 2 (Multiplex)” (2022)
